In data set [1] the target is T1, Xanthine dehydrogenase/oxidase (Bos taurus, UniProt P80457). In words: Activity at bovine xanthine oxidase at 25 uM preincubated for 10 mins. The settings on record: cattle.
The target of data set [2] is T1, Xanthine dehydrogenase/oxidase. In words: Inhibition of bovine xanthine oxidase assessed as reduction in free enzyme turnover at 10 uM relative to control. The settings on record: cattle.
Data set [3] shares this target. Nature of the data set: Inhibition of bovine xanthine oxidase assessed as reduction of cytochrome c. Details: concentration or dose not given beside the values. Particulars: cattle.
Data set [4] has the same target. Nature of the data set: Inhibition of bovine xanthine oxidase assessed as reduction of cytochrome c at 25 uM preincubated for 10 mins. Particulars: cattle.
Data set [5] has the same target. In words: Inhibition of bovine xanthine oxidase assessed as reduction in free enzyme turnover at 50 uM relative to control. The settings on record: cattle.
Data set [6] shares this target. Nature of the data set: Activity at bovine xanthine oxidase at 10 uM. The settings on record: cattle.
For data set [7] the target is unchanged. In words: Ratio of kcat to km for bovine xanthine oxidase at 10 uM. The settings on record: cattle.
The target is the same in data set [8]. Nature of the data set: Inhibition of bovine xanthine oxidase assessed as reduction of cytochrome c at 50 uM. Particulars: cattle.
The target is the same in data set [9]. In words: Inhibition of bovine xanthine oxidase assessed as reduction of cytochrome c at 10 uM. The settings on record: cattle.
Data set [10] shares this target. Nature of the data set: Ratio of kcat to km for bovine xanthine oxidase at 50 uM. Particulars: cattle.
Data set [11] has the same target. In words: Ratio of kcat to km for bovine xanthine oxidase at 25 uM preincubated for 10 mins. The settings on record: cattle.
The target is the same in data set [12]. Nature of the data set: Activity at bovine xanthine oxidase at 25 uM. Particulars: cattle.
For data set [13] the target is unchanged. Nature of the data set: Ratio of kcat to km for bovine xanthine oxidase at 25 uM. Particulars: cattle.
Data set [14] has the same target. Nature of the data set: Activity at bovine xanthine oxidase at 50 uM. The settings on record: cattle.
For data set [15] the target is unchanged. In words: Inhibition of bovine xanthine oxidase assessed as reduction in free enzyme turnover at 50 uM relative to control. Particulars: cattle.
For data set [16] the target is unchanged. Nature of the data set: Inhibition of bovine xanthine oxidase assessed as reduction in xanthine turnover at 50 uM. Particulars: cattle.
The target is the same in data set [17]. In words: Inhibition of bovine xanthine oxidase assessed as decrease in production of superoxide at 50 uM relative to control. Particulars: cattle. Put shortly:
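Superoxide followed indirectly by cytochrome c reduction. A550 monitored (Δε550 = 19.6 mM−1cm−1), initial rates vs no-inhibitor control. 25°C, 0.1 M MOPS, 0.2 mM EDTA, 0.1 M KCl, pH 7.4.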

Data set [18] shares this target. In words: Ratio of kcat to km for bovine xanthine oxidase at 25 uM preincubated for 10 mins relative to control. Particulars: cattle.
Data set [19] shares this target. Nature of the data set: Inhibition of bovine xanthine oxidase assessed as reduction in xanthine turnover at 25 uM. The settings on record: cattle.
The target is the same in data set [20]. In words: Inhibition of bovine xanthine oxidase assessed as reduction in xanthine turnover at 10 uM. The settings on record: cattle.
Data set [21] has the same target. In words: Inhibition of bovine xanthine oxidase.

A value given as a limit tells only on which side of the number the result lay.

As a reminder, the inhibition is the relative decrease from the control value, in per cent. As a reminder, the Ki is the equilibrium dissociation constant of an inhibitor or competing ligand from its target.

T1 sequence (P80457 whole entry): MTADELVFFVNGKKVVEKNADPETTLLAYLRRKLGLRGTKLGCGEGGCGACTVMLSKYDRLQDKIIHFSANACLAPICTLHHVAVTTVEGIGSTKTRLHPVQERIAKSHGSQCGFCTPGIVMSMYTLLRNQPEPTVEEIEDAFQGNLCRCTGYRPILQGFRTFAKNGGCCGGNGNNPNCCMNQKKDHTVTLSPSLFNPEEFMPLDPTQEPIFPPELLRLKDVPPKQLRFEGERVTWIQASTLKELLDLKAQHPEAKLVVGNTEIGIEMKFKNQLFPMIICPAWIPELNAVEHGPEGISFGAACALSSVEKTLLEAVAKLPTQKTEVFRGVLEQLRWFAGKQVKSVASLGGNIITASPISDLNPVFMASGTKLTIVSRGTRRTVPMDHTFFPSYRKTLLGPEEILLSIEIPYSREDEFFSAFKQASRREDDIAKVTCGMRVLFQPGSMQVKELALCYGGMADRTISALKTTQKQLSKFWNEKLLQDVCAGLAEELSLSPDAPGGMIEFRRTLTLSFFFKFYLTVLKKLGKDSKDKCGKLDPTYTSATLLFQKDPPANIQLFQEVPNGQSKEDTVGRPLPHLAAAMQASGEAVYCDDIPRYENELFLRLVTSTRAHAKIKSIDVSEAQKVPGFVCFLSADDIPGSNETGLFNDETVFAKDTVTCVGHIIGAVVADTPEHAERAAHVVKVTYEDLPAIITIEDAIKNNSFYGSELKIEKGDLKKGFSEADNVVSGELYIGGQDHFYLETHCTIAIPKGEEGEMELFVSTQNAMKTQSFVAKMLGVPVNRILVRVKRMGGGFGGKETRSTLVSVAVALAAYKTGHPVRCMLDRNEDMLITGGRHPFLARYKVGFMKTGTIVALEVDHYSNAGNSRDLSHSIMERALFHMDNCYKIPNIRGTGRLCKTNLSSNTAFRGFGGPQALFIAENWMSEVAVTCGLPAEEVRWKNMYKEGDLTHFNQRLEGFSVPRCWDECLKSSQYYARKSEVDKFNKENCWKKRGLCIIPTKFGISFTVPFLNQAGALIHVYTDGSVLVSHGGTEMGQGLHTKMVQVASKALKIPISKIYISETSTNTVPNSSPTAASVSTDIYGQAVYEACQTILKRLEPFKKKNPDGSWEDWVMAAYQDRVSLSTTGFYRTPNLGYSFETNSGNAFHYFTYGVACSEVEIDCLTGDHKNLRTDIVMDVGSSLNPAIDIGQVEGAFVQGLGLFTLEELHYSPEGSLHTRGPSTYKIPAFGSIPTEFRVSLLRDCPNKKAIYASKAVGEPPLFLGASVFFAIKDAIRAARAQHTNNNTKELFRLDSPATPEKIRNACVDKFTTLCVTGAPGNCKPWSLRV

On to `O=c1c(O)c(-c2ccc(O)c(O)c2)oc2cc(O)cc(O)c12` [QUERCETIN], for which the Kcat came out at 8.1 s⁻¹ in data set [1], 3.8 s⁻¹ in data set [6], 1.9 s⁻¹ in data set [12] and 12.4 s⁻¹ in data set [14]. In addition, the results for the “fold change (FC)” value in data set [2], in data set [5] and in [15] were 20, 170 and 170, respectively. Also, the Activity in data set [3] is reported as 100 nM/s; in [4], 110 nM/s; in data set [8], 80 nM/s; in data set [9], 140 nM/s. The Kcat/Km in [7] came out at 1.6e+06 M⁻¹ s⁻¹; in [10], 20000 M⁻¹ s⁻¹; in [11] it was 50000 M⁻¹ s⁻¹; in data set [13], 10000 M⁻¹ s⁻¹.

For the compound `COc1cc(C2Oc3cc([C@H]4Oc5cc(O)cc(O)c5C(=O)[C@@H]4O)ccc3OC2CO)ccc1O` (stereo partly specified) [SILIBININ], the Kcat is 6.9 s⁻¹ in data set [1], 5.8 s⁻¹ in data set [6], 13.3 s⁻¹ in [12] and 4 s⁻¹ in data set [14]. In addition, the Activity in data set [3] was found to be 150 nM/s; in data set [4], 120 nM/s; in [8] it was 140 nM/s; in data set [9] it was 160 nM/s. The inhibition at 50 µM was 50% in data set [16] and 20% in data set [17]. The Kcat/Km was determined as 140000 M⁻¹ s⁻¹ in [7], 110000 M⁻¹ s⁻¹ in data set [10], 70000 M⁻¹ s⁻¹ in data set [11] and 130000 M⁻¹ s⁻¹ in data set [13]. In addition, the “fold change (FC)” value in data set [18] is reported as 80. Besides, the inhibition at 25 µM in [19] was 50%. In data set [20], the inhibition at 10 µM is 50%.

With `O=c1cc(-c2ccc(O)c(O)c2)oc2cc(O)cc(O)c12` [LUTEOLIN], the Kcat in [1] came out at 3.8 s⁻¹; in [6] it was 6.2 s⁻¹; in [12] it was 4.5 s⁻¹; in data set [14], 12.2 s⁻¹. Moreover, the Activity in data set [3] is given as 82 nM/s; in [4], 110 nM/s; in [8] it was 71 nM/s; in [9], 100 nM/s. Besides, the Kcat/Km stood at 200000 M⁻¹ s⁻¹ in data set [7], 20000 M⁻¹ s⁻¹ in data set [10], 50000 M⁻¹ s⁻¹ in data set [11] and 30000 M⁻¹ s⁻¹ in data set [13]. This compound also displayed a Ki in data set [21] of 1.9 µM.

Turning to `Oc1ncnc2[nH]ncc12` [ALLOPURINOL], the Kcat was determined as 1.3 s⁻¹ in data set [1], 5.9 s⁻¹ in [6], 11.8 s⁻¹ in data set [12] and 4.3 s⁻¹ in [14]. For the same compound, the Activity amounted to 140 nM/s in [3], 28 nM/s in [4], 120 nM/s in data set [8] and 140 nM/s in data set [9]. Moreover, the Kcat/Km in data set [7] was found to be 320000 M⁻¹ s⁻¹; in [10], 110000 M⁻¹ s⁻¹; in data set [11], 7000 M⁻¹ s⁻¹; in data set [13] it was 150000 M⁻¹ s⁻¹.

With `COc1cc(/C=C/C(=O)CC(=O)/C=C/c2ccc(O)c(OC)c2)ccc1O` [CURCUMIN], the Kcat in data set [1] was 6.5 s⁻¹; in [6], 2.6 s⁻¹; in data set [12], 4.3 s⁻¹; in data set [14] it was 5 s⁻¹. Besides, the Activity in data set [3] came to 150 nM/s; in data set [4], 150 nM/s; in data set [8] it was 150 nM/s; in [9], 160 nM/s. For the same compound, in data set [16], the inhibition at 50 µM was more than 80%. Besides, the Kcat/Km in data set [7] turned out to be 4.8e+06 M⁻¹ s⁻¹; in data set [10] it was 5.1e+06 M⁻¹ s⁻¹; in data set [11], 3.9e+06 M⁻¹ s⁻¹; in data set [13], 6.5e+06 M⁻¹ s⁻¹. For the same compound, the inhibition at 10 µM in data set [20] turned out to be 60%.

These data come from ChEMBL document CHEMBL1151898 (J Nat Prod, 2009).
